Results taken from ChEMBL document CHEMBL2086345, “Metabotropic glutamate receptor 5 negative allosteric modulators as novel tools for in vivo investigation” (ACS Med Chem Lett, 2012).
Blank lines part the entries; values can stand above or below the molecule they belong to. The source made the active and inactive calls. No cut-off for these calls is given here.

Tests used:
[1] = target: T1, Metabotropic glutamate receptor 5 (Rattus norvegicus, UniProt P31424); assay: Displacement of [3H]MPEP from mGluR5 in Sprague-Dawley rat brain membrane after 60 mins by liquid scintillation counting; type: cell membranes
T1 sequence (P31424 whole entry): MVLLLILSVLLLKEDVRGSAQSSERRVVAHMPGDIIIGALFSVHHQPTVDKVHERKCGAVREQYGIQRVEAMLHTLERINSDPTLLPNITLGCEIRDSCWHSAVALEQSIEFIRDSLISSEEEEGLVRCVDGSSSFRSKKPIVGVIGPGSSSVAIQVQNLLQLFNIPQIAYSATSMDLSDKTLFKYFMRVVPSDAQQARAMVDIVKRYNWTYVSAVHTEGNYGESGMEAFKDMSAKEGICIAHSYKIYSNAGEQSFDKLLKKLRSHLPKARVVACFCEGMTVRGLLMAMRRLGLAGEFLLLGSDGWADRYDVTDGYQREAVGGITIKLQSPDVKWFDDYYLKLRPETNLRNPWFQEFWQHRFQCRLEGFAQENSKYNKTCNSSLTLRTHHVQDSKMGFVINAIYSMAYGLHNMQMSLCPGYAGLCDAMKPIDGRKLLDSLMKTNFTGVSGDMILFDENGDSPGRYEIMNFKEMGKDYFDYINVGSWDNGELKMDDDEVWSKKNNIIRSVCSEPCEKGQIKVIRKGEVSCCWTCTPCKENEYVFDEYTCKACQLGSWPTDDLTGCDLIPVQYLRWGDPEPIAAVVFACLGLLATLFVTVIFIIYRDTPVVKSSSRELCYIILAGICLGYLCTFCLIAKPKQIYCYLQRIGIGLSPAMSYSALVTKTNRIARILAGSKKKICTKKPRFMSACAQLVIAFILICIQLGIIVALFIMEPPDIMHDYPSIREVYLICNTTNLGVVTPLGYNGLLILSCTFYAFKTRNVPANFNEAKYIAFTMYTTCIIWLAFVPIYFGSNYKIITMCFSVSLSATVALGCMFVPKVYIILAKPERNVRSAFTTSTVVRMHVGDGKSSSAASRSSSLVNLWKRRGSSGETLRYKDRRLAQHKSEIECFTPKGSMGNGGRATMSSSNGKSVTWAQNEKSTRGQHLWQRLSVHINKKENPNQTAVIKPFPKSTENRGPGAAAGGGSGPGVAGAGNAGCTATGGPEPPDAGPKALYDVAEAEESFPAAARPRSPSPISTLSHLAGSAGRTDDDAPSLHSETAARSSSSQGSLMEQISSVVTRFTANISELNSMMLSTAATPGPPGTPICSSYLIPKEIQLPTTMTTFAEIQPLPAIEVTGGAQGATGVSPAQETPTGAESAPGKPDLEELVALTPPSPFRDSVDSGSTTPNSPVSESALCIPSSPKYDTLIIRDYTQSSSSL

[2] = target: T1, Metabotropic glutamate receptor 5; assay: Inverse agonist activity at rat mGluR5 expressed in HEK293A cells coexpressing Gqalpha assessed as inhibition of basal D-myo-inositol 1 production by ELISA
Mus musculus [3] = assay: Anxiolytic activity in Swiss Webster mouse assessed as increase in locomotor activity at 30 mg/kg, ip administered as single dose 15 mins prior to testing by open-field test; type: functional, organism-based; parameters: dose 30 mg/kg
Summary of the method: (§1)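 Open-field test in mice. Drugs were suspended in 2% ethanol/10% Tween 80/water (MTEP in saline) and given ip 15 min before testing. Locomotor activity and time in the center region were recorded. n = 10–12 per dose, means ± SEM. Each dose was compared with its within-group vehicle cohort by one-way ANOVA with Bonferroni post hoc test.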

Mus musculus [4] = assay: Anxiolytic activity in Swiss Webster mouse assessed as increase in time spent in the centre region at 30 mg/kg, ip administered as single dose 15 mins prior to testing by open-field test; type: functional, organism-based; parameters: dose 30 mg/kg; summary of the method: as §1
Mus musculus [5] = assay: Anxiolytic activity in Swiss Webster mouse assessed as increase in time spent in light compartment at 30 mg/kg, ip administered as single dose 15 mins prior to testing by light-dark box test; type: functional, organism-based; parameters: dose 30 mg/kg
Summary of the method: (§2)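 Light–dark box test in mice. Drugs were given ip 15 min pretest in a 2% ethanol, 10% Tween 80 and water suspension (MTEP in saline). Read-outs were the proportion of time in the light compartment and the number of light–dark transitions. n = 10–12 per dose, means ± SEM. One-way ANOVA with Bonferroni test against the within-group vehicle cohort.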

Mus musculus [6] = assay: Anxiolytic activity in Swiss Webster mouse assessed as increase in number of compartment transitions at 30 mg/kg, ip administered as single dose 15 mins prior to testing by light-dark box test; type: functional, organism-based; parameters: dose 30 mg/kg; summary of the method: as §2
[7] = target: Metabotropic glutamate receptor 5 (Rattus norvegicus) (UniProt P31424); assay: Inverse agonist activity at rat mGluR5 expressed in HEK293A cells coexpressing Gqalpha assessed as inhibition of quisqualic-induced D-myo-inositol 1 production by ELISA; type: functional, cell-based; details: HEK293-A
Metabotropic glutamate receptor 5 (Rattus norvegicus), sequence (P31424 21-1203 limits assumed): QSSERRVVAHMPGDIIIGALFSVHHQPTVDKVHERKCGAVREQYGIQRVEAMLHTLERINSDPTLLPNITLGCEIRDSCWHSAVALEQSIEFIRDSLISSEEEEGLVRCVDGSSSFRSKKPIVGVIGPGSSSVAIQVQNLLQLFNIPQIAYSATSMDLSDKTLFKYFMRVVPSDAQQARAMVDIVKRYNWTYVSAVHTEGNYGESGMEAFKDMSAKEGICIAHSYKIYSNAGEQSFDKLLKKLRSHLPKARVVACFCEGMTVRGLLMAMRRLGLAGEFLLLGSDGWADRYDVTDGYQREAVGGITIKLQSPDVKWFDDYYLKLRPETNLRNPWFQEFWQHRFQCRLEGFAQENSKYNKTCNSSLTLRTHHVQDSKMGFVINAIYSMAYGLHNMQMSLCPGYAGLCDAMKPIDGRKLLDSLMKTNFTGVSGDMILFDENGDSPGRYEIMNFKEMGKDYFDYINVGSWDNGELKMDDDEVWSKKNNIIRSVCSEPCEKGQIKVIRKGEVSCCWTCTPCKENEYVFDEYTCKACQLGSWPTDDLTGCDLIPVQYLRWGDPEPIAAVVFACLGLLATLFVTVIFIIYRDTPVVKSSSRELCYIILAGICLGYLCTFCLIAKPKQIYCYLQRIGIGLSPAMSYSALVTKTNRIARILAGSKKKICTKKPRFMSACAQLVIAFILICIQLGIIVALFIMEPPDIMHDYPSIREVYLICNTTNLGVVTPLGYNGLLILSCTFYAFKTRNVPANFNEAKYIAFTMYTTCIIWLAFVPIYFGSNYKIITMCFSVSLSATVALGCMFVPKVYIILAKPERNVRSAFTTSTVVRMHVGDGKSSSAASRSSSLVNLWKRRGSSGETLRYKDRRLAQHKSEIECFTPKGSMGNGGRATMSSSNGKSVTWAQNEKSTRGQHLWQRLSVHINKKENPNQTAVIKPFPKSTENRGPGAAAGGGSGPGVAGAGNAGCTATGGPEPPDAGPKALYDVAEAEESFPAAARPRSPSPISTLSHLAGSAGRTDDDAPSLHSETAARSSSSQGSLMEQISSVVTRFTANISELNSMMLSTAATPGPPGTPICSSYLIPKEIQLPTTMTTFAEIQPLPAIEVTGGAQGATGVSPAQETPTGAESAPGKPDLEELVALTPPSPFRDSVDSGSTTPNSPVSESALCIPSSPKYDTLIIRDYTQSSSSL
Summary of the method: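 IP₃ production was gauged indirectly by IP-One ELISA for IP₁ accumulation. Dose–response curves were run without agonist and in the presence of 1 μM quisqualic acid.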

Mus musculus [8] = assay: Anxiolytic activity in ip dosed Swiss Webster mouse assessed as increase in locomotor activity administered as single dose 15 mins prior to testing by open-field test; type: functional, organism-based; summary of the method: as §1
Mus musculus [9] = assay: Anxiolytic activity in ip dosed Swiss Webster mouse assessed as increase in time spent in the centre region administered as single dose 15 mins prior to testing by open-field test; type: functional, organism-based; summary of the method: as §1
Mus musculus [10] = assay: Anxiolytic activity in ip dosed Swiss Webster mouse assessed as increase in time spent in light compartment administered as single dose 15 mins prior to testing by light-dark box test; type: functional, organism-based; summary of the method: as §2
Mus musculus [11] = assay: Anxiolytic activity in ip dosed Swiss Webster mouse assessed as increase in number of compartment transitions administered as single dose 15 mins prior to testing by light-dark box test; type: functional, organism-based; summary of the method: as §2
Mus musculus [12] = assay: Anxiolytic activity in Swiss Webster mouse assessed as increase in locomotor activity at 3 to 30 mg/kg, ip administered as single dose 15 mins prior to testing by open-field test; type: functional, organism-based; summary of the method: as §1
Mus musculus [13] = assay: Anxiolytic activity in Swiss Webster mouse assessed as increase in time spent in the centre region at 3 to 30 mg/kg, ip administered as single dose 15 mins prior to testing by open-field test; type: functional, organism-based; summary of the method: as §1
Mus musculus [14] = assay: Anxiolytic activity in Swiss Webster mouse assessed as increase in time spent in light compartment at 3 to 30 mg/kg, ip administered as single dose 15 mins prior to testing by light-dark box test; type: functional, organism-based; summary of the method: as §2
Mus musculus [15] = assay: Anxiolytic activity in Swiss Webster mouse assessed as increase in number of compartment transitions at 3 to 30 mg/kg, ip administered as single dose 15 mins prior to testing by light-dark box test; type: functional, organism-based; summary of the method: as §2
[16] = target: Metabotropic glutamate receptor 5 (Rattus norvegicus) (UniProt P31424); assay: Ratio of MPEP Ki to compound Ki for mGluR5 in Sprague-Dawley rat brain membrane; type: cell membranes
Mus musculus [17] = assay: Anxiolytic activity in Swiss Webster mouse assessed as increase in locomotor activity at 0.3 mg/kg, ip administered as single dose 15 mins prior to testing by open-field test; type: functional, organism-based; parameters: dose 0.3 mg/kg; summary of the method: as §1
Mus musculus [18] = assay: Anxiolytic activity in Swiss Webster mouse assessed as increase in time spent in the centre region at 0.3 mg/kg, ip administered as single dose 15 mins prior to testing by open-field test; type: functional, organism-based; parameters: dose 0.3 mg/kg; summary of the method: as §1
Mus musculus [19] = assay: Anxiolytic activity in Swiss Webster mouse assessed as increase in time spent in light compartment at 0.3 mg/kg, ip administered as single dose 15 mins prior to testing by light-dark box test; type: functional, organism-based; parameters: dose 0.3 mg/kg; summary of the method: as §2
Mus musculus [20] = assay: Anxiolytic activity in Swiss Webster mouse assessed as increase in number of compartment transitions at 0.3 mg/kg, ip administered as single dose 15 mins prior to testing by light-dark box test; type: functional, organism-based; parameters: dose 0.3 mg/kg; summary of the method: as §2
Mus musculus [21] = assay: Anxiolytic activity in Swiss Webster mouse assessed as increase in locomotor activity at 3 mg/kg, ip administered as single dose 15 mins prior to testing by open-field test; type: functional, organism-based; parameters: dose 3 mg/kg; summary of the method: as §1
Mus musculus [22] = assay: Anxiolytic activity in Swiss Webster mouse assessed as increase in time spent in the centre region at 3 mg/kg, ip administered as single dose 15 mins prior to testing by open-field test; type: functional, organism-based; parameters: dose 3 mg/kg; summary of the method: as §1
Mus musculus [23] = assay: Anxiolytic activity in Swiss Webster mouse assessed as increase in time spent in light compartment at 3 mg/kg, ip administered as single dose 15 mins prior to testing by light-dark box test; type: functional, organism-based; parameters: dose 3 mg/kg; summary of the method: as §2
Mus musculus [24] = assay: Anxiolytic activity in Swiss Webster mouse assessed as increase in number of compartment transitions at 3 mg/kg, ip administered as single dose 15 mins prior to testing by light-dark box test; type: functional, organism-based; parameters: dose 3 mg/kg; summary of the method: as §2
Mus musculus [25] = assay: Anxiolytic activity in Swiss Webster mouse assessed as increase in locomotor activity at 0.1 to 0.3 mg/kg, ip administered as single dose 15 mins prior to testing by open-field test; type: functional, organism-based; summary of the method: as §1
Mus musculus [26] = assay: Anxiolytic activity in Swiss Webster mouse assessed as increase in time spent in the centre region at 0.1 to 0.3 mg/kg, ip administered as single dose 15 mins prior to testing by open-field test; type: functional, organism-based; summary of the method: as §1
Mus musculus [27] = assay: Anxiolytic activity in Swiss Webster mouse assessed as increase in time spent in light compartment at 0.1 to 0.3 mg/kg, ip administered as single dose 15 mins prior to testing by light-dark box test; type: functional, organism-based; summary of the method: as §2
Mus musculus [28] = assay: Anxiolytic activity in Swiss Webster mouse assessed as increase in number of compartment transitions at 0.1 to 0.3 mg/kg, ip administered as single dose 15 mins prior to testing by light-dark box test; type: functional, organism-based; summary of the method: as §2
Mus musculus [29] = assay: Anxiolytic activity in Swiss Webster mouse assessed as increase in locomotor activity at 10 mg/kg, ip administered as single dose 15 mins prior to testing by open-field test; type: functional, organism-based; parameters: dose 10 mg/kg; summary of the method: as §1
Mus musculus [30] = assay: Anxiolytic activity in Swiss Webster mouse assessed as increase in time spent in the centre region at 10 mg/kg, ip administered as single dose 15 mins prior to testing by open-field test; type: functional, organism-based; parameters: dose 10 mg/kg; summary of the method: as §1
Mus musculus [31] = assay: Anxiolytic activity in Swiss Webster mouse assessed as increase in time spent in light compartment at 10 mg/kg, ip administered as single dose 15 mins prior to testing by light-dark box test; type: functional, organism-based; parameters: dose 10 mg/kg; summary of the method: as §2
Mus musculus [32] = assay: Anxiolytic activity in Swiss Webster mouse assessed as increase in number of compartment transitions at 10 mg/kg, ip administered as single dose 15 mins prior to testing by light-dark box test; type: functional, organism-based; parameters: dose 10 mg/kg; summary of the method: as §2

SMILES: COc1cccc(C#Cc2cc(F)cc(C#N)c2)n1
Ki [1]: 40 nM
IC50 [2]: 400 nM

SMILES: CCc1cccc(C#Cc2cccc(C#N)c2)n1
Ki [1]: 3.4 nM
IC50 [2]: 80 nM

SMILES: N#Cc1cncc(C#Cc2cccc(C#N)n2)c1
Ki [1]: 52 nM
IC50 [2]: 500 nM

SMILES: N#Cc1cc(F)cc(C#Cc2cccc(F)n2)c1
Ki [1]: 41 nM
IC50 [2]: 80 nM

SMILES: CC(=O)c1cccc(C#Cc2cc(F)cc(C#N)c2)n1
Ki [1]: 64 nM
IC50 [2]: 240 nM

SMILES: N#Cc1cncc(C#Cc2cccc(CO)n2)c1
Ki [1]: > 10000 nM

SMILES: COc1cc(C#N)cc(C#Cc2cccc(C)n2)c1
Ki [1]: 1.29 nM
IC50 [2]: 3.4 nM

SMILES: CCCCc1cccc(C#Cc2cccc(C#N)c2)n1
Ki [1]: 45 nM
IC50 [2]: 700 nM

SMILES: N#Cc1cccc(C#Cc2cccc(F)n2)c1
Ki [1]: 150 nM
IC50 [2]: 210 nM

SMILES: N#Cc1cccc(C#Cc2cc(F)cc(C(N)=O)c2)n1
Ki [1]: > 10000 nM

SMILES: N#Cc1cc(F)cc(C#Cc2cccc(CO)n2)c1
Ki [1]: 7.5 nM
IC50 [2]: 50 nM

SMILES: N#Cc1cccc(C#Cc2cccc(CO)n2)c1
Ki [1]: 37 nM
IC50 [2]: 30 nM

Continued, in another order:

Ki [1]: 114 nM
IC50 [2]: 300 nM
SMILES: CC(=O)c1cccc(C#Cc2cccc(C#N)c2)n1

Ki [1]: 1.04 nM
IC50 [2]: 13 nM
SMILES: Cc1cccc(C#Cc2cccc(C#N)c2)n1

inhibition [7]: Dose-dependent effect
SMILES: Cc1cccc(C#Cc2ccccc2)n1
Activity (Mus musculus [3]): Active
Activity (Mus musculus [4]): inactive
Activity (Mus musculus [5]): inactive
Activity (Mus musculus [6]): inactive
Activity (Mus musculus [8]): Dose-dependent effect
Activity (Mus musculus [9]): Dose-dependent effect
Activity (Mus musculus [10]): Dose-dependent effect
Activity (Mus musculus [11]): Dose-dependent effect
Activity (Mus musculus [12]): Active
Activity (Mus musculus [13]): Active
Activity (Mus musculus [14]): Active
Activity (Mus musculus [15]): Active

Ki [1]: > 10000 nM
SMILES: N#Cc1cccc(C#Cc2cccc(C(N)=O)c2)n1

Ki [1]: 200 nM
IC50 [2]: 300 nM
SMILES: COc1cccc(C#Cc2cccc(C#N)c2)n1

Ki [1]: 0.67 nM
Ratio Ki [16]: 24
inhibition [7]: Dose-dependent effect
IC50 [2]: 2.4 nM
SMILES: Cc1cccc(C#Cc2cc(F)cc(C#N)c2)n1
Activity (Mus musculus [8]): Dose-dependent effect
Activity (Mus musculus [9]): Dose-dependent effect
Activity (Mus musculus [10]): Dose-dependent effect
Activity (Mus musculus [11]): Dose-dependent effect
Activity (Mus musculus [17]): Active
Activity (Mus musculus [18]): Active
Activity (Mus musculus [19]): Active
Activity (Mus musculus [20]): Active
Activity (Mus musculus [21]): Active
Activity (Mus musculus [22]): inactive
Activity (Mus musculus [23]): inactive
Activity (Mus musculus [24]): inactive

Ki [1]: 8.2 nM
IC50 [2]: 20 nM
SMILES: N#Cc1cccc(C#Cc2cccc(C#N)n2)c1

Ki [1]: 2.7 nM
Ratio Ki [16]: 6
inhibition [7]: Dose-dependent effect
IC50 [2]: 9 nM
SMILES: N#Cc1cc(F)cc(C#Cc2cccc(C#N)n2)c1
Activity (Mus musculus [8]): Dose-dependent effect
Activity (Mus musculus [9]): Dose-dependent effect
Activity (Mus musculus [10]): Dose-dependent effect
Activity (Mus musculus [11]): Dose-dependent effect
Activity (Mus musculus [25]): Active
Activity (Mus musculus [26]): Active
Activity (Mus musculus [27]): Active
Activity (Mus musculus [28]): Active
Activity (Mus musculus [21]): inactive
Activity (Mus musculus [22]): inactive
Activity (Mus musculus [23]): inactive
Activity (Mus musculus [24]): inactive

Ki [1]: 55 nM
IC50 [2]: 200 nM
SMILES: COc1cccc(C#Cc2cncc(C#N)c2)n1

inhibition [7]: Dose-dependent effect
SMILES: Cc1nc(C#Cc2cccnc2)cs1
Activity (Mus musculus [8]): Dose-dependent effect
Activity (Mus musculus [9]): Dose-dependent effect
Activity (Mus musculus [10]): Dose-dependent effect
Activity (Mus musculus [11]): Dose-dependent effect
Activity (Mus musculus [29]): Active
Activity (Mus musculus [30]): Active
Activity (Mus musculus [31]): Active
Activity (Mus musculus [32]): Active
